Calls of active or inactive are those of the source. No cut-off for these calls is given here. Where a SMILES comes first, the peptide text is derived from it. Bridges are numbered along the chain shown (N, C = ends). [ ]: non-standard residue; d: D form. The star is where a group is joined. Dodecanoyl(12-guanidino) = N=C(N)NCCCCCCCCCCCC(=O)*; d(aThr) = C[C@@H](O)[C@@H](N)C(=O)O
Legend:
[1] = test system: Enterococcus faecium; assay: Antibacterial activity against vancomycin-resistant Enterococcus faecium USF-1449 at 100 ug/mL; assay type: functional, organism-based
Method in brief: (§1)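 CLSI microbroth dilution in undiluted Müller–Hinton broth; peptides dissolved in DMSO and diluted in medium to 1% DMSO (v/v) final. Each agent tested at a fixed concentration against the ESKAPE clinical isolate. Controls: medium alone, inoculum without drug, and inoculum with methicillin, vancomycin, nisin, colistin or bacitracin. Run in triplicate.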

[2] = test system: Staphylococcus aureus; assay: Antibacterial activity against methicillin-resistant Staphylococcus aureus CBD-635 at 100 ug/mL; assay type: functional, organism-based; method in brief: as §1
[3] = test system: Klebsiella pneumoniae; assay: Antibacterial activity against carbapenem-resistant Klebsiella pneumoniae USF-1433 at 100 ug/mL; assay type: functional, organism-based; method in brief: as §1
[4] = test system: Acinetobacter baumannii; assay: Antibacterial activity against Acinetobacter baumannii USF-1403 at 100 ug/mL; assay type: functional, organism-based
Method in brief: (§2)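 Broth microdilution per CLSI in undiluted Müller–Hinton broth. Compounds were dissolved in DMSO and diluted to a final 1% DMSO (v/v). Plates included medium-only and no-drug growth controls, plus methicillin, vancomycin, nisin, colistin and bacitracin. Triplicate runs.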

[5] = test system: Enterococcus faecium; assay: Antibacterial activity against vancomycin-resistant Enterococcus faecium USF-1449 at 50 ug/mL; assay type: functional, organism-based; method in brief: as §1
[6] = test system: Staphylococcus aureus; assay: Antibacterial activity against methicillin-resistant Staphylococcus aureus CBD-635 at 50 ug/mL; assay type: functional, organism-based; method in brief: as §1
[7] = test system: Klebsiella pneumoniae; assay: Antibacterial activity against carbapenem-resistant Klebsiella pneumoniae USF-1433 at 50 ug/mL; assay type: functional, organism-based; method in brief: as §1
[8] = test system: Acinetobacter baumannii; assay: Antibacterial activity against Acinetobacter baumannii USF-1403 at 50 ug/mL; assay type: functional, organism-based; method in brief: as §2
[9] = test system: Enterococcus faecium; assay: Antibacterial activity against vancomycin-resistant Enterococcus faecium USF-1449 at 35 ug/mL; assay type: functional, organism-based; method in brief: as §1
[10] = test system: Staphylococcus aureus; assay: Antibacterial activity against methicillin-resistant Staphylococcus aureus CBD-635 at 35 ug/mL; assay type: functional, organism-based; method in brief: as §1
[11] = test system: Acinetobacter baumannii; assay: Antibacterial activity against Acinetobacter baumannii USF-1403 at 35 ug/mL; assay type: functional, organism-based; method in brief: as §2
[12] = test system: Acinetobacter baumannii; assay: Antibacterial activity against Acinetobacter baumannii USF-1403 at 25 ug/mL; assay type: functional, organism-based; method in brief: as §2
[13] = test system: Staphylococcus aureus; assay: Antibacterial activity against methicillin-resistant Staphylococcus aureus CBD-635 at 25 ug/mL; assay type: functional, organism-based; method in brief: as §1
[14] = test system: Staphylococcus aureus; assay: Antibacterial activity against methicillin-resistant Staphylococcus aureus CBD-635 at 10 ug/mL; assay type: functional, organism-based; method in brief: as §1
[15] = test system: Staphylococcus aureus; assay: Antibacterial activity against methicillin-resistant Staphylococcus aureus CBD-635 at 5 ug/mL; assay type: functional, organism-based; method in brief: as §1
[16] = test system: Staphylococcus aureus; assay: Ratio of MIC for methicillin-resistant Staphylococcus aureus CBD-635 after 8 serial passages to MIC for methicillin-resistant Staphylococcus aureus CBD-635 after 1st serial passage; assay type: functional
Method in brief: (§3)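 Serial passage: exponential-phase cultures in MHB at about 10^6 CFU/mL final, started at ½ MIC of agent, incubated overnight at 37°C. An aliquot was moved each step to a 2-fold higher concentration, for 8 passages. MIC was determined at each step by broth microdilution. Vancomycin and ciprofloxacin were comparators. Three independent experiments.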

[17] = test system: Pseudomonas aeruginosa; assay: Ratio of MIC for Pseudomonas aeruginosa USF-1423 after 8 serial passages to MIC for Pseudomonas aeruginosa USF-1423 after 1st serial passage; assay type: functional; method in brief: as §3
[18] = test system: Enterococcus faecium; assay: Antibacterial activity against vancomycin-resistant Enterococcus faecium USF-1449 at 25 ug/mL; assay type: functional, organism-based; method in brief: as §1
[19] = test system: Staphylococcus aureus; assay: Antibacterial activity against methicillin-resistant Staphylococcus aureus SAP0017 clinical isolate assessed as inhibition of biofilm formation at 4.8 uM after 3 days by Styo-9/propidium iodide staining based confocal laser scanning microscopy; assay type: functional, organism-based
[20] = test system: Pseudomonas aeruginosa; assay: Antibacterial activity against Pseudomonas aeruginosa PA14 assessed as inhibition of biofilm formation at 4.8 uM after 3 days by Styo-9/propidium iodide staining based confocal laser scanning microscopy; assay type: functional, organism-based
[21] = test system: Staphylococcus aureus; assay: Antibacterial activity against methicillin-resistant Staphylococcus aureus SAP0017 clinical isolate assessed as eradication of mature biofilm formation at 4.8 uM after 24 hrs by Styo-9/propidium iodide staining based confocal laser scanning microscopy; assay type: functional, organism-based
[22] = test system: Pseudomonas aeruginosa; assay: Antibacterial activity against Pseudomonas aeruginosa PA14 assessed as eradication of mature biofilm formation at 4.8 uM after 24 hrs by Styo-9/propidium iodide staining based confocal laser scanning microscopy; assay type: functional, organism-based
[23] = Hemolytic activity in human erythrocytes at 155 uM after 1 hr; assay type: ADME, cell-based; details: erythrocyte
[24] = test system: BJ; assay: Cytotoxicity against human BJ cells assessed as reduction in cell viability at 150 uM after 48 to 72 hrs by Cell Titer-Glo Luminescent assay; assay type: cell-based
Method in brief: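 BJ fibroblasts were seeded at 10,000 per well in EMEM with 10% FBS and incubated overnight at 37 °C, 5% CO2. Medium was then replaced with 2% FBS medium containing peptide (0.5–500 μM, final 1% DMSO). After 48 and 72 h, viability was read by CellTiter-Glo luminescence. Controls were 10 μM doxorubicin and 20% DMSO.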

CC(C)C[C@@H]1NC(=O)[C@@H](CC(C)C)NC(=O)C(NC(=O)CCCCCCCCCCCNC(=N)N)CNC(=O)[C@@H](CCCNC(=N)N)NC(=O)[C@@H](CC(N)=O)NC(=O)[C@@H](CCCCN)NC1=O (some centres undefined)
Activity [1]: Active
Activity [2]: Active
Activity [3]: Active
Activity [4]: Active
Activity [5]: Active
Activity [6]: Active
Activity [7]: Active
Activity [8]: Active
Activity [9]: Active
Activity [10]: Active
Activity [11]: Active
Activity [12]: Active

CN[C@@H](CC(C)C)C(=O)N[C@H]1C(=O)N[C@@H](CC(N)=O)C(=O)N[C@H]2C(=O)N[C@H]3C(=O)N[C@H](C(=O)N[C@@H](C(=O)O)c4cc(O)cc(O)c4-c4cc3ccc4O)[C@H](O)c3ccc(c(Cl)c3)Oc3cc2cc(c3O[C@H]2O[C@@H](CO)[C@H](O)[C@@H](O)[C@@H]2O[C@@H]2C[C@@](C)(N)[C@@H](O)[C@@H](C)O2)Oc2ccc(cc2Cl)[C@H]1O
Activity [2]: Active
Activity [4]: Active
Activity [6]: Active
Activity [13]: Active
Activity [14]: Active
Activity [15]: Active
Ratio [16]: 64
Ratio [17]: 64

CC(C)C[C@@H]1NC(=O)[C@@H](Cc2c[nH]c3ccccc23)NC(=O)C(NC(=O)CCCCCCCCCCCNC(=N)N)CNC(=O)[C@@H](CCCNC(=N)N)NC(=O)[C@@H](CC(N)=O)NC(=O)[C@@H](Cc2c[nH]c3ccccc23)NC1=O (some centres undefined)
Activity [2]: Active
Activity [6]: Active
Activity [10]: Active
Activity [13]: Active

O=C(O)c1cn(C2CC2)c2cc(N3CCNCC3)c(F)cc2c1=O [CIPROFLOXACIN]
Ratio [16]: 64
Ratio [17]: 64

CC(C)C[C@@H]1NC(=O)[C@@H](CC(C)C)NC(=O)C(NC(=O)CCCCCCCCCCCNC(=N)N)CNC(=O)[C@@H](CCCNC(=N)N)NC(=O)[C@@H](CC(N)=O)NC(=O)[C@@H](Cc2ccccc2)NC1=O (some centres undefined)
Activity [2]: Active
Activity [6]: Active

CC(C)[C@@H]1NC(=O)[C@@H](C(C)C)NC(=O)[C@@H](NC(=O)CCCCCCCCCCCNC(=N)N)[C@@H](C)OC(=O)[C@@H](C)NC(=O)[C@@H](CC(N)=O)NC(=O)[C@@H]([C@@H](C)O)NC1=O ({Dodecanoyl(12-guanidino)}-T[dV]V[d(aThr)][dN][dA]; ester 1-C)
Activity [2]: Active
Activity [4]: Active
Activity [5]: Active
Activity [6]: Active
Activity [18]: Active
Activity [13]: Active
Activity [14]: Active
inhibition [19]: Active
inhibition [20]: Active
Activity [21]: Active
Activity [22]: Active
Activity [23]: Toxic
Activity [24]: Toxic

C[C@@H](O)[C@H]1NC(=O)[C@@H](CC(N)=O)NC(=O)[C@@H](CCCNC(=N)N)NC(=O)[C@H](Cc2c[nH]c3ccccc23)NC(=O)[C@@H](Cc2c[nH]c3ccccc23)NC(=O)C(NC(=O)CCCCCCCCCCCNC(=N)N)CNC1=O (some centres undefined)
Activity [2]: Active
Activity [6]: Active
Activity [10]: Active
